The text below walks through data of ChEMBL document CHEMBL4017517, “Small Molecule Inhibitors Simultaneously Targeting Cancer Metabolism and Epigenetics: Discovery of Novel Nicotinamide Phosphoribosyltransferase (NAMPT) and Histone Deacetylase (HDAC) Dual Inhibitors” (J Med Chem, 2017).

pIC50: −log10 of the molar value. Activity calls are given as the source filed them. The calls are words filed in the database; no cut-off is given here.

For data set [1], the system named is HCT-116. Description: Induction of apoptosis in human HCT116 cells assessed as early apoptotic cells at 5 uM after 72 hrs by Annexin V-FITC/propidium iodide staining-based flow cytometric analysis (reference value: 7.82%). The data set is classed as functional. Put shortly:
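HCT116 cells seeded at 5×10^5 cells/mL in six-well plates, treated at 5 μM for 72 h alongside vehicle. Cells trypsinized, washed twice in cold PBS, and resuspended in 1× binding buffer. Stained with annexin V-FITC 15 min at room temperature, then PI 15 min in dark, then flow cytometry.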

Data set [2] deals with T1, Nicotinamide phosphoribosyltransferase (Homo sapiens, UniProt P43490). Description: Inhibition of human recombinant NAMPT using NAM as substrate preincubated for 5 mins followed by substrate addition measured after 15 mins by fluorescence assay.
Target sequence in this assay (P43490 whole entry): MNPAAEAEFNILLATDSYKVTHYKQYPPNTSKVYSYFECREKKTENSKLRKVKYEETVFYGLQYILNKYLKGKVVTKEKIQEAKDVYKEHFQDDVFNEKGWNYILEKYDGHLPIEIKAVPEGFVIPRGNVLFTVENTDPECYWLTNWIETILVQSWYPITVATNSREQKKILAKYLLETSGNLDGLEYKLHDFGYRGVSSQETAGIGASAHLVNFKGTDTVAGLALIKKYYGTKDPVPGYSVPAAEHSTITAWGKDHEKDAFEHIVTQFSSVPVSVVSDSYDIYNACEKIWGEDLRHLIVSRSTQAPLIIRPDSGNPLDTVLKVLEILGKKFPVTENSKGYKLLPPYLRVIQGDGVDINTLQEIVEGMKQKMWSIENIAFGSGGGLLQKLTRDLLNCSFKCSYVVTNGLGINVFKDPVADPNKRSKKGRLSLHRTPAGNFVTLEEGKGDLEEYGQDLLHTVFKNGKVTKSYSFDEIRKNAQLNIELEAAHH
The test system of data set [3] is HCT-116. The experiment in a line: cells. The data set is classed as functional, cell-based. As to conditions: Homo sapiens, HCT-116, 72 h.
A further data set relates to MDA-MB-231. Description: cells. The data set is classed as functional, cell-based. As to conditions: Homo sapiens, MDA-MB-231, 72 h.
The next data set deals with HepG2. Description: cells. Type of data set: functional, cell-based. As to conditions: Homo sapiens, HepG2, 72 h.
The target in data set [4] is T2, Protein deacetylase HDAC6 (Homo sapiens, UniProt Q9UBN7).
T2 sequence (Q9UBN7 whole entry): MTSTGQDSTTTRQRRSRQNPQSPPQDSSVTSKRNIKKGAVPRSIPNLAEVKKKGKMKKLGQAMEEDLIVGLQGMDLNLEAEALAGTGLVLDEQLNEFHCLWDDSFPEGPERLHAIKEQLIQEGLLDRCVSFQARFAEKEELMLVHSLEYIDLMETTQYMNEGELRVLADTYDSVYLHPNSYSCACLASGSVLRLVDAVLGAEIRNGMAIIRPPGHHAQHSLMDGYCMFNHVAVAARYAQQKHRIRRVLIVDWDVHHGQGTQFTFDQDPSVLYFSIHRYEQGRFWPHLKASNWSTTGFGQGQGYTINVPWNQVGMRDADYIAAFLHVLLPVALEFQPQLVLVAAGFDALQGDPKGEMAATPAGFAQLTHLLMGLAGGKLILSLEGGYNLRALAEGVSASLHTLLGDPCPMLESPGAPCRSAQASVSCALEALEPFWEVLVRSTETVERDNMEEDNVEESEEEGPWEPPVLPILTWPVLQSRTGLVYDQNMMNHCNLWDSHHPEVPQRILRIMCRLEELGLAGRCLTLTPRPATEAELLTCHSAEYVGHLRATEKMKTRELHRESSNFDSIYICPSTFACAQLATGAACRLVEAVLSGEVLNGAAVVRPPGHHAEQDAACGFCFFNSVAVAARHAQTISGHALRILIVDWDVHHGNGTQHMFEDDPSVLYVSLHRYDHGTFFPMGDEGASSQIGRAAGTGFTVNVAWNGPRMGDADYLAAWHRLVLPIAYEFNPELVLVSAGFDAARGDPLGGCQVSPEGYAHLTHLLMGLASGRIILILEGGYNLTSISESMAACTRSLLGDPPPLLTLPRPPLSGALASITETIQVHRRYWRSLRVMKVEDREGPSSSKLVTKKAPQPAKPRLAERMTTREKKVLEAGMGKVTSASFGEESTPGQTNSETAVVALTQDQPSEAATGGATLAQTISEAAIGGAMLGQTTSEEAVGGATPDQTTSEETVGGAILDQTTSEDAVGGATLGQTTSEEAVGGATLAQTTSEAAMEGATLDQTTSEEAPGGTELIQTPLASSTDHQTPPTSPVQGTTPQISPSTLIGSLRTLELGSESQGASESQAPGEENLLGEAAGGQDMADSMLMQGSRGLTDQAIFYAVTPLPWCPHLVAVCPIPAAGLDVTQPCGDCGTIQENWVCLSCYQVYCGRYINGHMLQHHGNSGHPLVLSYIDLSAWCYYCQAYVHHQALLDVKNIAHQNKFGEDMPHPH
The experiment in a line: Inhibition of human recombinant HDAC6 expressed in Baculovirus infected Sf9 cells using Ac-Leu-Gly-Lys(Ac)-AMC as substrate preincubated for 5 mins followed by substrate addition measured after 30 mins by fluorescence assay.

The target of data set [5] is Histone deacetylase 3/NCoR1 (Homo sapiens, UniProt O15379). Description: Inhibition of human recombinant HDAC3/GST tagged NCOR1 (397 to 503 residues) expressed in insect cells using Ac-Leu-Gly-Lys(Ac)-AMC as substrate preincubated for 5 mins followed by substrate addition measured after 30 mins by fluorescence assay.
Chain of Histone deacetylase 3/NCoR1 (O15379 whole entry, the tested form may be a part): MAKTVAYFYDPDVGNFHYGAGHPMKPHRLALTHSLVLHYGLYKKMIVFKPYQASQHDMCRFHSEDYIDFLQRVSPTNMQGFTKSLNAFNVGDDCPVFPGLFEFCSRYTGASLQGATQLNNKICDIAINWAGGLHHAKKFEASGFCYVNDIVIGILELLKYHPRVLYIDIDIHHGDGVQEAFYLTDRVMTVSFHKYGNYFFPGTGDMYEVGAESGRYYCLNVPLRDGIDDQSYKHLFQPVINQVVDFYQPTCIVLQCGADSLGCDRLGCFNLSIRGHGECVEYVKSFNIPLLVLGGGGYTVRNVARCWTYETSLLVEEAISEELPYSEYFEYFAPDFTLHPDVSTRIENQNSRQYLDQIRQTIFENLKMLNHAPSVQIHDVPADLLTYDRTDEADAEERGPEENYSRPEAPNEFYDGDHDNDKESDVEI
Chain of Histone deacetylase 3/NCoR1 (O75376 whole entry, further chain, the tested form may be a part): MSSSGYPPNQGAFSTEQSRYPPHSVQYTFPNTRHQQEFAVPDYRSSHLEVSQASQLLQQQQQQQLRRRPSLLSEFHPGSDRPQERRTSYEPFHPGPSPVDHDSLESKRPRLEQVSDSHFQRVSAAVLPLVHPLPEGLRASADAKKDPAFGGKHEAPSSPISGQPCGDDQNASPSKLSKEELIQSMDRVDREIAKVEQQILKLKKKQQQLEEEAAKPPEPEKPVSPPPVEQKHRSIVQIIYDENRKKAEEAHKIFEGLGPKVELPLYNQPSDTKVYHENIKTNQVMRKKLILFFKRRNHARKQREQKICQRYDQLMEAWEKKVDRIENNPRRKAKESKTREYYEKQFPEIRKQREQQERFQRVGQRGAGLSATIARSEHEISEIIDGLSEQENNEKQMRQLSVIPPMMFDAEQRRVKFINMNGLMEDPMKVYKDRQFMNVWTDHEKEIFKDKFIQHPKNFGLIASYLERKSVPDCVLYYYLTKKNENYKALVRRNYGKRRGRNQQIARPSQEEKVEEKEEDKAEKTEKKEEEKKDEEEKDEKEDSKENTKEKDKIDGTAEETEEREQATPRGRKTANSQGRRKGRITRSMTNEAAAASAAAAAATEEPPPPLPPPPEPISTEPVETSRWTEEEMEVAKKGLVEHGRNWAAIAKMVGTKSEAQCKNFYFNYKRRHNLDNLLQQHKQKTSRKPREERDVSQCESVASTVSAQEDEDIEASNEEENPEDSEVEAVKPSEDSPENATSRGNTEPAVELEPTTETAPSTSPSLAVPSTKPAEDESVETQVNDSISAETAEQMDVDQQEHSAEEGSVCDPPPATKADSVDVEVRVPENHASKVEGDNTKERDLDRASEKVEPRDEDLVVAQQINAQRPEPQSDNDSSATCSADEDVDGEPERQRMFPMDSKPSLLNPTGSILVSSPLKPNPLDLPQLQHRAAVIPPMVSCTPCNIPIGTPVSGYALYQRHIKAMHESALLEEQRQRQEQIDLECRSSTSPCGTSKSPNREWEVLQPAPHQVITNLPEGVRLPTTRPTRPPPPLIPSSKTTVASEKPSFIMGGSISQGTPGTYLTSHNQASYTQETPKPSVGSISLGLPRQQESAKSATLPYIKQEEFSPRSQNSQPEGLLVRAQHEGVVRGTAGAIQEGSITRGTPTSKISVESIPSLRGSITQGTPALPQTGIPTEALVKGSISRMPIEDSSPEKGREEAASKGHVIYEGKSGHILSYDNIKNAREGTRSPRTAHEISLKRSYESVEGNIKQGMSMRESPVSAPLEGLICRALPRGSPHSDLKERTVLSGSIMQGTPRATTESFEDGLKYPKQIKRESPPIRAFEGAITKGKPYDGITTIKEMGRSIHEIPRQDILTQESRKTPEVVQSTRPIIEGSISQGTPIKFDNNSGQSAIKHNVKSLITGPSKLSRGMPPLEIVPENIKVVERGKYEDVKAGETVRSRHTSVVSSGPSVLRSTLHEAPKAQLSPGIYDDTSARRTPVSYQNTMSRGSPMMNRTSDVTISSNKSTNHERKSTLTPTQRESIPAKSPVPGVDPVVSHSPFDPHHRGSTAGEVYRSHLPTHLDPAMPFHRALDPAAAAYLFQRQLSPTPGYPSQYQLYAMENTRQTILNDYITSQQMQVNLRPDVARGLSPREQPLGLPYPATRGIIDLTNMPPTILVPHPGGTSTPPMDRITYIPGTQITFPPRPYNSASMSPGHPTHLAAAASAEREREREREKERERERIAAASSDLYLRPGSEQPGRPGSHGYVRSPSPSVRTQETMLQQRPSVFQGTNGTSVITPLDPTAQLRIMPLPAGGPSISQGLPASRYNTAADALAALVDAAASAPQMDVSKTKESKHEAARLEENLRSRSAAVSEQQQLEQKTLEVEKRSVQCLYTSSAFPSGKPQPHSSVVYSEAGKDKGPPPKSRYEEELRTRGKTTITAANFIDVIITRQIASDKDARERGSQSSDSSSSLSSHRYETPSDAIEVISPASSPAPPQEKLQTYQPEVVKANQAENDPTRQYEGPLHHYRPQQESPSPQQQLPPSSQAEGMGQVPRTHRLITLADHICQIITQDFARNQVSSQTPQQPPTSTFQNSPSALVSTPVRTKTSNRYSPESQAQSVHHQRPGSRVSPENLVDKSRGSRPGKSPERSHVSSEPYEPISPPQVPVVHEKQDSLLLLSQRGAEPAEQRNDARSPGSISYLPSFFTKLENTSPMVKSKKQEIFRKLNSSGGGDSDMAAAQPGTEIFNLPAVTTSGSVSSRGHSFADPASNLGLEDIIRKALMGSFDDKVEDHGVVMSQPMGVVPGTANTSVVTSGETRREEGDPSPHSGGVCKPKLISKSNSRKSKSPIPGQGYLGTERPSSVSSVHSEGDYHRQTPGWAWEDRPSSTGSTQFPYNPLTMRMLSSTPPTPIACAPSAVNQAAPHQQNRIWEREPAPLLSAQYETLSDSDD
The test system of data set [6] is HCT-116. Description: Induction of autophagy in human HCT116 cells assessed as increase in LC3-2 level at 5 uM after 24 hrs by Western blot analysis. Type of data set: functional, cell-based. The gist of the method:
(§1)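 HCT116 cells exposed to 5 μM for 24, 48 and 72 h; DMSO control. Lysed in RIPA on ice, cleared 12000 × g. 30 μg protein per lane on SDS-PAGE, transferred to PVDF, blocked in 5% BSA. Probed overnight at 4 °C for LC3-II and P-62, then secondary antibody 1.5 h. Infrared imaging detection with quantification.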

Data set [7] relates to HCT-116. The experiment in a line: Induction of autophagy in human HCT116 cells assessed as increase in LC3-2 level at 5 uM after 48 to 72 hrs by Western blot analysis. Type of data set: functional, cell-based. The gist of the method:
as §1

Data set [8] concerns HCT-116. Description: Induction of autophagy in human HCT116 cells assessed as decrease in P-62 level at 5 uM after 24 to 72 hrs by Western blot analysis. Type of data set: functional, cell-based. The gist of the method:
as §1

For a further data set, the species on record is Homo sapiens. Description: Inhibition of HDAC in human HCT116 cells assessed as increase in acetylated histone H3 level after 24 hrs by Western blot analysis. Type of data set: cell-based. The gist of the method: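 HCT116 cells treated at 1 and 5 μM for 24 h; DMSO-volume control. PBS-washed, RIPA-lysed on ice 30 min, centrifuged 12000 × g 15 min at 4 °C. 30 μg protein separated by SDS-PAGE, blotted to PVDF, blocked 5% BSA 2 h. Incubated with acetyl-histone H3 or H4 primary antibody overnight at 4 °C, then secondary antibody; infrared imaging.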

The test system of data set [9] is HCT-116. Description: animal or person. The data set is classed as functional, Homo sapiens. As to conditions: Mus musculus, HCT-116, ip, read-out: TGI.
The nature of data set [10]: Cmax in Sprague-Dawley rat at 2 mg/kg, ip. The data set is classed as ADME, organism-based. Set-up: dose 2 mg/kg, route intraperitoneal. As to conditions: in vivo. The gist of the method: (§2)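 Sprague-Dawley rats given a single ip dose of 2 mg/kg. Plasma concentration–time profile used to derive terminal half-life, Cmax, plasma clearance and Vss.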
The nature of data set [11]: Plasma clearance in Sprague-Dawley rat at 2 mg/kg, ip. Type of data set: ADME, organism-based. The gist of the method: as §2
The target in a further data set is Histone deacetylase 1 (Homo sapiens, UniProt Q13547). The experiment in a line: Inhibition of human recombinant HDAC1 (1 to 482 residues) expressed in Baculovirus using Ac-Leu-Gly-Lys(Ac)-AMC as substrate after 3 hrs by fluorescence assay.
Chain of Histone deacetylase 1 (Q13547 whole entry, the tested form may be a part): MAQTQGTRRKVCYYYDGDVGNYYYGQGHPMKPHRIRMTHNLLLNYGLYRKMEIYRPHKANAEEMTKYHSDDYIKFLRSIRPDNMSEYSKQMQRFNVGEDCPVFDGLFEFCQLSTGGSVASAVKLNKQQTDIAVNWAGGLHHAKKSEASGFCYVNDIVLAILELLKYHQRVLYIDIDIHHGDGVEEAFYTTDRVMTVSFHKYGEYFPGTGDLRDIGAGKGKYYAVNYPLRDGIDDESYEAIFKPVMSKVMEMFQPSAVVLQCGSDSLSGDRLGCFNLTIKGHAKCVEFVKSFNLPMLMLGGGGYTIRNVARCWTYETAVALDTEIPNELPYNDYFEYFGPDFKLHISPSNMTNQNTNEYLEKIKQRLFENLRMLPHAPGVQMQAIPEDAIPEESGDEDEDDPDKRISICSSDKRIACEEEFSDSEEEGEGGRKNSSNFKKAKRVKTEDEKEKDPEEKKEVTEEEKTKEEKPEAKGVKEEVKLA
Data set [12] concerns the target T1, Nicotinamide phosphoribosyltransferase. As to conditions: 10 uM.
Target sequence in this assay (P43490 whole entry, looked up): as the sequence (P43490 whole entry) above

Consider `Nc1ccccc1NC(=O)c1ccc(Cn2cc(-c3ccc(C(=O)NCc4cccnc4)cc3)nn2)cc1`, for which the Activity in the data set on HCT-116 [1] amounted to 22.15%. Besides, the pIC50 was 7.51 in [2]; 5.62 in the data set with HCT-116 [3]; 5.00 in the data set on MDA-MB-231; 5.35 with HepG2; less than 4.00 in data set [4]; 5.73 in data set [5]. Further, the negative logarithm of the IC50 (pIC50) at Histone deacetylase 1 was 7.62. Further, the result in the data set with HCT-116 [6] and in the data set on HCT-116 [8] was Active. Further, the result in the data set with HCT-116 [7] was inactive. For the same molecule, the inhibition result in the data set filed under Homo sapiens is “Active”. The inhibition in vivo at 25 mg/kg in the data set on HCT-116 [9] was found to be 69%. Besides, in [10], the Cmax turned out to be 745 ng/mL. The molecule also had a CL/F in data set [11] of 103 mL/min/kg. Further, the ΔTm in data set [12] came to 1.58 °C.
